STAT1 inh: STAT1 signaling inhibitors, primary screen, cell-based, HTS, luciferase reporter | AID 920, 2007 | hit rate 0.35% among 200,000 | NIH 3T3 STAT1-luciferase reporter, IFN-gamma, luminescence | inhibition, % at 5.5 µM;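 active = inhibition above a set limit, the mean inhibition across all tested compounds plus 3 SD, cut at about 34% in these data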
PPC-1+TRAIL kill: compounds killing PPC-1 cancer cells with TRAIL present, primary screen, TRAIL potentiator project, ATPLite luminescence, uHTS. PPC-1 cells + TRAIL, ATPLite viability luminescence. cell killing (% activity), % at 4 µM or 5 µM. hit rate 0.41% among 220,000;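 active = cell killing above 50% in the first pass at 4 µM, then a duplicate retest at 5 µM averaging 50% or more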
Platelet DG rel: inhibitors of platelet dense granule secretion, primary screen, cell-based, MLPCN, human platelets; AID 1663, 2009; inhibition, %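 (compounds screened at 7.5 µM in platelet-rich plasma)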; human platelet-rich plasma, SFLLRN dense granule ATP release, luminescence; hit rate 0.22% among 300,000;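 active = mean replicate score, as percent of positive control, at or above 50; inconclusive = mean below 50 but at least one replicate at or above 50; inactive = mean and every replicate below 50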
H9c2 TAG inh: inhibitors of triacylglycerol accumulation, primary screen, cell-based, uHTS, fluorescence, H9c2; H9c2 cells, Nile Red lipid (TAG) fluorescence; cells loaded with 200 µM oleic acid; inhibition, % at 12.5 µM; hit rate 0.66% among 230,000; AID 651582, 2012;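 active = pattern-corrected inhibition of lipid staining of at least 50% with the nuclear-stain viability signal not falling by more than 50%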
Hep lipid drop: inhibitors of hepatocyte lipid droplet formation, primary screen, imaging, high-throughput imaging, BODIPY stain; AML12 mouse hepatocytes, oleate lipid droplets; inhibition, % at 6.5 µM; hit rate 0.4% among 240,000;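 active = lipid droplet intensity inhibited by at least 50%, with more than 500 cells counted; inconclusive = wells with under 300 cells, treated as cytotoxic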
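Assay system: AML12 hepatocytes (mouse) / Also added: 100 µM oleic acid challenge / Times: overnight treatment with compound plus oleate / Detection: high-content imaging of BODIPY-stained droplets and DAPI nuclei / Evaluation: % inhibition of lipid droplet signal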
STAT3 inh: IL-6 driven STAT3 reporter inhibitors, primary screen, U3A cells, luciferase, luminescence, MLSCN library. inhibition, % at 5.5 µM. IL-6 STAT3-luciferase reporter; host cell line lacks STAT1. hit rate 0.89% among 190,000;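 active = inhibition above the mean inhibition across all screened compounds plus 3 SD, cut at about 44% in these data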
Of the large screens only hits and unclear results are named; the others gave an inactive call. Rows were chosen to be rich in hits. Some 1.5% of all compounds tested hit in one or more screens of this group.

N#CC1=C(N)OC2=C(C(=O)CC(c3ccccc3)C2)C1c1ccoc1 (stereo unspecified)	PPC-1+TRAIL kill 85 (no result: H9c2 TAG inh)
O=C1/C(=C/c2cccnc2)CCC/C1=C\c1cccnc1	PPC-1+TRAIL kill 81.7 (no result: Platelet DG rel, H9c2 TAG inh)
COc1ccc(-c2csc(NC(=O)c3ccccc3NS(=O)(=O)c3ccc(F)c(F)c3)n2)cc1	STAT1 inh 63.3, STAT3 inh 78.6
Cc1nc(Nc2ccc(C(=O)O)cc2)sc1-c1ccccc1	STAT3 inh 72
Cc1ccnc(N2C(=O)c3ccccc3C2O)c1 (stereo unspecified)	Platelet DG rel 69 (no result: Hep lipid drop)
CCN(CC)C(=O)CC(c1cc(OC)c(OC)c(OC)c1)c1c(OC)cc(OC)c2ccc(=O)oc12 (stereo unspecified)	none (no result: STAT1 inh, STAT3 inh)
COc1cccc(NS(=O)(=O)c2ccc3c(c2)CC(=O)N3)c1	none (no result: STAT1 inh, PPC-1+TRAIL kill, Platelet DG rel, Hep lipid drop, STAT3 inh)
COc1ccc(S(=O)(=O)N(C)C[C@H]2Oc3c(NC(=O)Nc4ccc(C(F)(F)F)cc4)cccc3C(=O)N([C@H](C)CO)C[C@@H]2C)cc1	H9c2 TAG inh 56.5 (no result: STAT1 inh, PPC-1+TRAIL kill, Platelet DG rel, Hep lipid drop, STAT3 inh)
COc1cccc(C(=O)Nc2nc(-c3ccc(S(=O)(=O)N4CCOCC4)cc3)cs2)c1	STAT1 inh 47.1, STAT3 inh 47.6
CN1CCN(c2ccccc2NC(=O)Cc2cn(C)c3ccccc23)CC1	none (no result: Hep lipid drop)
CC(C)NC(=O)c1ccc(CN2CCC(Cc3ccccc3)CC2)cc1	none (no result: STAT1 inh, PPC-1+TRAIL kill, H9c2 TAG inh, STAT3 inh)
N#Cc1cc2c(nc1SCC(=O)Nc1nccs1)CCCCC2	PPC-1+TRAIL kill 67 (no result: H9c2 TAG inh)
CCC(=O)OCOc1ccc(/C=C2/CCC(CN(C)C)C2=O)cc1 (stereo unspecified)	none (no result: STAT1 inh, PPC-1+TRAIL kill, Platelet DG rel, Hep lipid drop, STAT3 inh)
CCc1ccc(/C=N/NC(=O)c2nnn(-c3nonc3N)c2CN2CCOCC2)cc1	Platelet DG rel 50 (no result: STAT1 inh, PPC-1+TRAIL kill, H9c2 TAG inh, STAT3 inh)
Cc1ccsc1-c1cc2nc(Nc3ccc(F)cc3)n(C)c(=O)c2s1	none (no result: STAT1 inh, PPC-1+TRAIL kill, Platelet DG rel, Hep lipid drop, STAT3 inh)
Cc1ccc2c(c1)Oc1ccc(NC(=O)CCl)cc1C(=O)N2	H9c2 TAG inh 56
CCOC(=O)c1sc(NC(=O)c2cc(-c3ccc(C)cc3)nc3ccccc23)c(C#N)c1C	none (no result: Hep lipid drop)
COc1ccc(NC(=O)CSc2ncnc3c2cnn3CCc2ccccc2)cc1	STAT3 inh 46 (no result: Hep lipid drop)
Cc1[nH]c2c(C)cccc2c1CCNC(=O)c1ccc2c(c1[N+](=O)[O-])C(=O)c1ccccc1C2=O	H9c2 TAG inh 52 (no result: Hep lipid drop)
Cc1nc(S/C(C(=O)O)=C2/C(=O)Nc3ccccc32)n[nH]1	Platelet DG rel 61 (no result: STAT1 inh, STAT3 inh)
O=C(CCl)Nc1ccc(S(=O)(=O)NC2=NCCCCC2)cc1	none (no result: STAT1 inh, PPC-1+TRAIL kill, Platelet DG rel, Hep lipid drop, STAT3 inh)
Oc1cccc(/C=N/Nc2nn3cnnc3c3ccccc23)c1	Platelet DG rel 57 (no result: STAT1 inh, STAT3 inh)
CCCNC(=O)C1(C)CCN(Cc2ccc(OCc3ccccc3)cc2)C1 (stereo unspecified)	none (no result: STAT1 inh, PPC-1+TRAIL kill, Platelet DG rel, Hep lipid drop, STAT3 inh)
C[C@@H]1CN([C@@H](C)CO)C(=O)c2cc(C#CCN(C)C)cnc2O[C@H]1CN(C)Cc1ccc2c(c1)OCO2	none (no result: STAT1 inh, PPC-1+TRAIL kill, Platelet DG rel, Hep lipid drop, STAT3 inh)
COCc1nnc(NC(=O)c2cccs2)s1	none
Cc1ccc2nc(NC(=O)CCCC(=O)O)sc2c1	STAT1 inh 51.5, STAT3 inh 79.5
COc1ccc(CCN(C)C(=O)CNC(=O)Cc2cccc3ccccc23)cc1OC	none (no result: STAT1 inh, PPC-1+TRAIL kill, STAT3 inh)
O=c1c2c3nc4ccccc4nc3n(-c3ccc4c(c3)OCCO4)c2ncn1CC1CCCO1 (stereo unspecified)	none (no result: STAT1 inh, Platelet DG rel, H9c2 TAG inh, Hep lipid drop, STAT3 inh)
COc1cc(/C=N/O)ccc1OCc1ccc(Cl)cc1	none (no result: H9c2 TAG inh)
Nc1nc(-c2ccccc2)cc(N2CCCCC2)n1	H9c2 TAG inh 76, Hep lipid drop inconclusive
C=CCOc1ccccc1CNc1ccc2c(c1)OCCO2	STAT1 inh 43, STAT3 inh 70
COc1cc2nc(CN3CCN(S(=O)(=O)c4ccccc4[N+](=O)[O-])CC3)[nH]c(=O)c2cc1OC	none (no result: STAT1 inh, PPC-1+TRAIL kill, Platelet DG rel, Hep lipid drop, STAT3 inh)
COc1ccccc1-c1cc2nc(-c3ccccc3)cc(N3CCN(C(=O)c4ccco4)CC3)n2n1	none (no result: STAT1 inh, PPC-1+TRAIL kill, Platelet DG rel, Hep lipid drop, STAT3 inh)
O=C(N/N=C\c1cc(Cl)ccc1O)c1ccc(S(=O)(=O)N2CCCCC2)cc1	PPC-1+TRAIL kill 52 (no result: H9c2 TAG inh)
Cc1ccc(C(C(=O)NC2CCCC2)N(C(=O)c2csnn2)C2CCCC2)o1 (stereo unspecified)	none (no result: H9c2 TAG inh, Hep lipid drop)
Oc1ccc(/C=N/Nc2cccc(Cl)n2)c(O)c1	Platelet DG rel 50.3 (no result: STAT1 inh, PPC-1+TRAIL kill, STAT3 inh)

Screening data deposited in PubChem BioAssay by several laboratories.
